The source made the active and inactive calls. The calls are words filed in the database; no cut-off is given here.
Assays:
[1] = biological target: Serine/threonine-protein kinase PLK1 (Homo sapiens) (UniProt P53350); experiment: Inhibition of PLK1 Lys2 labeling site harbouring VIHRDLKLGNLFLNEDLEVK in human Huh-7 cell lysate at 1 uM by KiNativ Profiling analysis relative to control; type: subcellular
[2] = biological target: T1, NUAK family SNF1-like kinase 1 (Homo sapiens) (UniProt O60285); experiment: Inhibition of NuaK1 Lys2 labeling site in human Huh-7 cells at 1 uM by KiNativ Profiling analysis relative to control; type: cell-based
T1 sequence (whole entry): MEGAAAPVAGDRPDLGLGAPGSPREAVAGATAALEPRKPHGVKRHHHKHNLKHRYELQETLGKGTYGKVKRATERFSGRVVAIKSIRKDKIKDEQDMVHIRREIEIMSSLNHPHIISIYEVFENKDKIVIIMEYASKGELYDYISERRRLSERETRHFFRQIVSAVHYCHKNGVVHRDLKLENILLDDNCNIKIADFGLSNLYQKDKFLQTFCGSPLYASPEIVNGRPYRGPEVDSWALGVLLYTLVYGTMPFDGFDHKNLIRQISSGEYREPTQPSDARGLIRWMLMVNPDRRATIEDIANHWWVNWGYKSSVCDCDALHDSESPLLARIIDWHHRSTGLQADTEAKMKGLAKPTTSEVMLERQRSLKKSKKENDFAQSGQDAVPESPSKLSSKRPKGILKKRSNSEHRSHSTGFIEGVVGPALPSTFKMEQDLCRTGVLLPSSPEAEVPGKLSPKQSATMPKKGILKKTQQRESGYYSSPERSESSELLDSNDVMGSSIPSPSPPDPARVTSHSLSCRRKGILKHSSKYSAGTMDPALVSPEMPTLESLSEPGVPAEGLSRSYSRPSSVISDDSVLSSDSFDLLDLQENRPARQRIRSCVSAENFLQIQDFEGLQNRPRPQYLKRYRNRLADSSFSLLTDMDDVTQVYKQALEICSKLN

[3] = biological target: Ribosomal protein S6 kinase alpha-3 (Homo sapiens) (UniProt P51812); experiment: Inhibition of RSK2 domain2 Protein Kinase Domain labeling site in human Huh-7 cell lysate at 1 uM by KiNativ Profiling analysis relative to control; type: subcellular
Sequence of Ribosomal protein S6 kinase alpha-3 (Homo sapiens) (P51812 whole entry, the tested form may be a part): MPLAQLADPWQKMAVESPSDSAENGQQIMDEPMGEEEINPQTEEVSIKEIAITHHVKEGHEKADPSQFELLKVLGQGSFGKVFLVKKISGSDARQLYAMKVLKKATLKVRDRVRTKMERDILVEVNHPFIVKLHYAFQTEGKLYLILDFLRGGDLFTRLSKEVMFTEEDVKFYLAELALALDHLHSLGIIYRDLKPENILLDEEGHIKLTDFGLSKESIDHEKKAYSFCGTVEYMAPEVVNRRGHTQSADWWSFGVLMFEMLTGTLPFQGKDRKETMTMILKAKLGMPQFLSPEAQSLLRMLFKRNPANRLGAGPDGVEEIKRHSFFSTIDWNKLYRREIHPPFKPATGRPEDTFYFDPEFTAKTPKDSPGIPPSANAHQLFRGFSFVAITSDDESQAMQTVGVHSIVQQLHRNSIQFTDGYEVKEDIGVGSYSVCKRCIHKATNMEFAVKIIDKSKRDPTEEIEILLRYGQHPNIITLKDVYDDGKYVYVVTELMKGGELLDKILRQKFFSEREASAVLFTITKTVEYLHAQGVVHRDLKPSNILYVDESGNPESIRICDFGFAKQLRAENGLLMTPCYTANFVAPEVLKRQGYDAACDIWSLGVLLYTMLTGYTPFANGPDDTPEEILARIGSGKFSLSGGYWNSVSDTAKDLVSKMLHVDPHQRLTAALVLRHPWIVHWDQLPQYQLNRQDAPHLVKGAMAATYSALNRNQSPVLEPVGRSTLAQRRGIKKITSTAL

[4] = biological target: Serine/threonine-protein kinase 16 (Homo sapiens) (UniProt O75716); experiment: Inhibition of MPSK1 Lys2 labeling site in human Huh-7 cell lysate at 1 uM by KiNativ Profiling analysis relative to control; type: subcellular
Sequence of Serine/threonine-protein kinase 16 (Homo sapiens) (O75716 whole entry): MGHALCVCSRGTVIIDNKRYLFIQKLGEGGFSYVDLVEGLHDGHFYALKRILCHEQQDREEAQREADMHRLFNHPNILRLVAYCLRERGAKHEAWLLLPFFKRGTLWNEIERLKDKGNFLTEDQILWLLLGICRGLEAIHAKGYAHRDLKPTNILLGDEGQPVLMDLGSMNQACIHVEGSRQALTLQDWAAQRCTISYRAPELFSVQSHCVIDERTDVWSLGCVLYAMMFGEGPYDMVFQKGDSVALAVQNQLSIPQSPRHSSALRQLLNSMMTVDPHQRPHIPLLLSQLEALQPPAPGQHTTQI

[5] = biological target: p38 delta/gamma (Homo sapiens) (UniProt O15264+P53778); experiment: Inhibition of p38d/g K2 labeling site in human Huh-7 cells at 1 uM by KiNativ Profiling analysis relative to control; type: cell-based
[6] = biological target: Mitogen-activated protein kinase kinase kinase 4 (Homo sapiens) (UniProt Q9Y6R4); experiment: Inhibition of MAP3K4 (unknown origin) at 10 uM by Ambit Kinomescan binding assay
Sequence of Mitogen-activated protein kinase kinase kinase 4 (Homo sapiens) (Q9Y6R4 whole entry): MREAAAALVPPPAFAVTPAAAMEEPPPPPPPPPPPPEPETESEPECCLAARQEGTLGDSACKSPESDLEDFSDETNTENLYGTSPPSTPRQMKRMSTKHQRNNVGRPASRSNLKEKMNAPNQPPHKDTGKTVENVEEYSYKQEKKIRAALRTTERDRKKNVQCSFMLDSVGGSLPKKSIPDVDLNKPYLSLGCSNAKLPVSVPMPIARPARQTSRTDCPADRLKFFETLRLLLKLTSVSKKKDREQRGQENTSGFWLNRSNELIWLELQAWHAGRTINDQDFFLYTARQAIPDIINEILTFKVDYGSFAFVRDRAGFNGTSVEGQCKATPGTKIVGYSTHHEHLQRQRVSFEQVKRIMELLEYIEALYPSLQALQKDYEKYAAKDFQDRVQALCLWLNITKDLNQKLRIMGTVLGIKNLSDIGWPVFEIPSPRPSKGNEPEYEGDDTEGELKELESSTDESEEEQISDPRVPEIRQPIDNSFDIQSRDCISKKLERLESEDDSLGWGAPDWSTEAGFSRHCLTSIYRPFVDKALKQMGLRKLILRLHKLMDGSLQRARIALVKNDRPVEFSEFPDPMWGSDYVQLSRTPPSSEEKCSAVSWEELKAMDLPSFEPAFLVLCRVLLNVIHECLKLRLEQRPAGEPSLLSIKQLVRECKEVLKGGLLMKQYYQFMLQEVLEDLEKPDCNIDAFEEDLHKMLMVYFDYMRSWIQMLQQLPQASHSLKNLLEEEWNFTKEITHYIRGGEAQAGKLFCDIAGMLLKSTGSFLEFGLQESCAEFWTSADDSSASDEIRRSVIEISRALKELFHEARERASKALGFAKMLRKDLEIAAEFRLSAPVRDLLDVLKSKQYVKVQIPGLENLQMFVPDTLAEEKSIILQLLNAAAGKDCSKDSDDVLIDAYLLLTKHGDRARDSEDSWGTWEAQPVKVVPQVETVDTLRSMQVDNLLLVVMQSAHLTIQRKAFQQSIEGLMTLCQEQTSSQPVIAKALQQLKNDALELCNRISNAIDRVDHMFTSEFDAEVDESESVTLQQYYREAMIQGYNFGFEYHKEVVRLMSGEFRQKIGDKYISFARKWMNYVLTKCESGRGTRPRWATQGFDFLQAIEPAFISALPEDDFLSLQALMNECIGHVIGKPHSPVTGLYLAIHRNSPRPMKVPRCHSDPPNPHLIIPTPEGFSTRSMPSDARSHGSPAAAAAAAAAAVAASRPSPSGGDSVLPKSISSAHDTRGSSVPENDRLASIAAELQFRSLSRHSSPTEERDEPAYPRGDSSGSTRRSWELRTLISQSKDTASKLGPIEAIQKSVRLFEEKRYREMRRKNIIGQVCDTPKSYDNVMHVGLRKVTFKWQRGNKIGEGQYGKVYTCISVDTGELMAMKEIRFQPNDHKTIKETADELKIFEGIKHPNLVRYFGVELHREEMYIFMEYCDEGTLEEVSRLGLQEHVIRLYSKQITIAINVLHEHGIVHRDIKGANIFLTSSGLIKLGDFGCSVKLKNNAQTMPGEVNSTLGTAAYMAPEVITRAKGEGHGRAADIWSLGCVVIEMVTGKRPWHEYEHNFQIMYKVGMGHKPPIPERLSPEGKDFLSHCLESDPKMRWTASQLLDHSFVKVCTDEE

[7] = biological target: Tyrosine-protein kinase receptor UFO (Homo sapiens) (UniProt P30530); experiment: Inhibition of AXL ACT labeling site in human A-375 cells at 0.5 uM by KiNativ Profiling analysis relative to control; type: cell-based
Summary of the method: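 Live A375 melanoma cells were treated with compound at 5 or 0.5 μM, then lysed. Lysates were labeled with a lysine-reactive ATP or ADP-biotin probe. Read-out was the compound's protection of kinase labeling sites from probe labeling (KiNativ).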

[8] = biological target: Phosphatidylinositol 4,5-bisphosphate 3-kinase catalytic subunit alpha isoform (Homo sapiens) (UniProt P42336); experiment: Inhibition of PIK3CA (unknown origin) at 10 uM by Ambit Kinomescan binding assay
[9] = biological target: T2, Inhibitor of nuclear factor kappa-B kinase subunit epsilon (Homo sapiens) (UniProt Q14164); experiment: Inhibition of IKKe Lys1 labeling site in human A-375 cells at 5 uM by KiNativ Profiling analysis relative to control; type: cell-based
T2 sequence (whole entry): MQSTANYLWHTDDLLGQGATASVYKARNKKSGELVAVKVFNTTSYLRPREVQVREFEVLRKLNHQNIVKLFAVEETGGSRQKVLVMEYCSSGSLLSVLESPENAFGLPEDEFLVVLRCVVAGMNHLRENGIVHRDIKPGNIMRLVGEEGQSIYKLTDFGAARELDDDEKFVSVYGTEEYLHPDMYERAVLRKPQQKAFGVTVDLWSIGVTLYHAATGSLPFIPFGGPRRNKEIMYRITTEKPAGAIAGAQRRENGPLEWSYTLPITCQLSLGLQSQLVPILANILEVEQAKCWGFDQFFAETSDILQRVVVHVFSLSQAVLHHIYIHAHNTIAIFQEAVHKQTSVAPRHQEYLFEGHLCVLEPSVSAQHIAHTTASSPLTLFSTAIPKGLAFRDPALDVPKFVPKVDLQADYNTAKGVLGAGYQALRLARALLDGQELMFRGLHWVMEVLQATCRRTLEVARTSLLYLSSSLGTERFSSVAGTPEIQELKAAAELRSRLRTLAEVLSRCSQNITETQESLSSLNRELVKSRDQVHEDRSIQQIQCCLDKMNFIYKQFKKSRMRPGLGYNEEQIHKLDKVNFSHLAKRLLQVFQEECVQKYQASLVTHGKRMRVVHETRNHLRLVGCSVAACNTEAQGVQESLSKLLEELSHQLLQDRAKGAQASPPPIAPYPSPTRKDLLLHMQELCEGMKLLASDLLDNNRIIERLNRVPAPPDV

[10] = biological target: Eukaryotic translation initiation factor 2-alpha kinase 1 (Homo sapiens) (UniProt Q9BQI3); experiment: Inhibition of EIF2AK1 (unknown origin) at 1 uM by Ambit Kinomescan binding assay relative to control; values are per cent of control
[11] = biological target: Discoidin domain-containing receptor 2 (Homo sapiens) (UniProt Q16832); experiment: Inhibition of DDR2 (unknown origin) at 1 uM by Ambit Kinomescan binding assay relative to control; values are per cent of control
Sequence of Discoidin domain-containing receptor 2 (Homo sapiens) (Q16832 whole entry, the tested form may be a part): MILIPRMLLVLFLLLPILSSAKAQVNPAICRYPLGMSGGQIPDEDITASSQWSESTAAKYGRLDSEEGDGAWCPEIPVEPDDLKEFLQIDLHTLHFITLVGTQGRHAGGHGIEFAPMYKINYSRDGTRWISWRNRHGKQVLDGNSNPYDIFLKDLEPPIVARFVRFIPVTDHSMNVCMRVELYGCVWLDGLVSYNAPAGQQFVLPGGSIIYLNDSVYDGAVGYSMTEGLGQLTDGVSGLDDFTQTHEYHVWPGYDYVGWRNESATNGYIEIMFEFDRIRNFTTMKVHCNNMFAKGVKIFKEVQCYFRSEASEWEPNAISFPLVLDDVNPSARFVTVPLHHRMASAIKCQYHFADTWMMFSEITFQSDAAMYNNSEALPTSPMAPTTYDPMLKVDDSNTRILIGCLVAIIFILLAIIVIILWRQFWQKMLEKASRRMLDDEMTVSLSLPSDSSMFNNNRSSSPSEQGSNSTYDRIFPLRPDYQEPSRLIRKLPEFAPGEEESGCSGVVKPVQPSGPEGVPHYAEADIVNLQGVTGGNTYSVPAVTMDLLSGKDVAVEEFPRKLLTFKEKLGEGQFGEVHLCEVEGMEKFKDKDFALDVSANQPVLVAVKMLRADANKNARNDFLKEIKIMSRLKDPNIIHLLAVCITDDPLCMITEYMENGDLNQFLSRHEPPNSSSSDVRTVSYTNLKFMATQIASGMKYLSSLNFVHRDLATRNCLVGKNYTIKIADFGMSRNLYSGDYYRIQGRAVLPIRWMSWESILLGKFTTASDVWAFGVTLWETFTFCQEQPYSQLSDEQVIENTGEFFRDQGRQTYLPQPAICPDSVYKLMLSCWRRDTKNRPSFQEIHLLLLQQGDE

[12] = biological target: Homeodomain-interacting protein kinase 1 (Homo sapiens) (UniProt Q86Z02); experiment: Inhibition of HIPK1 (unknown origin) at 1 uM by Ambit Kinomescan binding assay relative to control; values are per cent of control
[13] = biological target: Ephrin type-B receptor 6 (Homo sapiens) (UniProt O15197); experiment: Inhibition of EPHB6 (unknown origin) at 1 uM by Ambit Kinomescan binding assay relative to control; values are per cent of control
[14] = biological target: 5'-AMP-activated protein kinase catalytic subunit alpha-2 (Homo sapiens) (UniProt P54646); experiment: Inhibition of AMPKa2 Lys2 labeling site in human A-375 cells at 0.5 uM by KiNativ Profiling analysis relative to control; type: cell-based
Sequence of 5'-AMP-activated protein kinase catalytic subunit alpha-2 (Homo sapiens) (P54646 whole entry, looked up): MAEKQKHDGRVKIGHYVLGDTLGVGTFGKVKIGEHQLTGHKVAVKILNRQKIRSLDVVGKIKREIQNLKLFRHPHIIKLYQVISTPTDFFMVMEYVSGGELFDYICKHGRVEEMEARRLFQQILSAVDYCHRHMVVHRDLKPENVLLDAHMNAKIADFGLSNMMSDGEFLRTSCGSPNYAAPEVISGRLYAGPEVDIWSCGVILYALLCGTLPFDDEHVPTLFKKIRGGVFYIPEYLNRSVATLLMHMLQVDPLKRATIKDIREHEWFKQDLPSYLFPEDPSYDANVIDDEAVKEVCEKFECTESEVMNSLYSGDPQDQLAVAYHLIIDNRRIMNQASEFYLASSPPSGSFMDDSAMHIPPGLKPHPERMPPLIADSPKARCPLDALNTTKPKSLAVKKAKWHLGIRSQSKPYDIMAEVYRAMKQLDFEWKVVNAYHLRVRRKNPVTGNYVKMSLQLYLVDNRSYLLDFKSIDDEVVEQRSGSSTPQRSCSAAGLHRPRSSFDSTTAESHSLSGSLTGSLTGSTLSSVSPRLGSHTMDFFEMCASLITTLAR

Sequence of Serine/threonine-protein kinase PLK1 (Homo sapiens) (P53350 whole entry): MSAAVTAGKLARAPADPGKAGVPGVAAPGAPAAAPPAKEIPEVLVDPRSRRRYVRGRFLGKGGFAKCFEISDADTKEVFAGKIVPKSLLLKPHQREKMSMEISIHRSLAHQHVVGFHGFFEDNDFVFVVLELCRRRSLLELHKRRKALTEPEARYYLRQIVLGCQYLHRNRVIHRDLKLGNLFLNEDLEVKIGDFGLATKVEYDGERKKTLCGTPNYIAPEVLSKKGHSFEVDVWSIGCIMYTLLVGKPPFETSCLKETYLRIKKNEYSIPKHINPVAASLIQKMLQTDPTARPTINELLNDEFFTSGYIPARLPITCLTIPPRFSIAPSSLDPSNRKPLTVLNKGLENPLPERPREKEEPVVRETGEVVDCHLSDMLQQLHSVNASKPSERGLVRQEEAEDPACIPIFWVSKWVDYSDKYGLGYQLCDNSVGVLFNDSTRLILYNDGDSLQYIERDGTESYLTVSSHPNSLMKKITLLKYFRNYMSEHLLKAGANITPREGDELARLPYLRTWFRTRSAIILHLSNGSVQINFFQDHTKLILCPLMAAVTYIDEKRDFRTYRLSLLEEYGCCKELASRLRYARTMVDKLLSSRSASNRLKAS

CNc1cc(Oc2cc(C(=O)Nc3cc(N4CCN(C)CC4)cc(C(F)(F)F)c3)ccc2C)ncn1
inhibition [1]: 10.8%
inhibition [2]: 20.5%
inhibition [3]: 5.9%
inhibition [4]: 4.6%

CCN1CCN(Cc2ccc(NC(=O)c3ccc(C)c(Oc4ccnc5[nH]ccc45)c3)cc2C(F)(F)F)CC1
inhibition [5]: 25.2%
inhibition [6]: inactive
inhibition [7]: 2.3%
inhibition [8]: inactive
inhibition [9]: 0.8%

CCN1CCN(Cc2ccc(NC(=O)c3ccc(C)c(/C=C/c4cnc5[nH]ccc5c4OC)c3)cc2C(F)(F)F)CC1
residual activity [10]: 100%
residual activity [11]: 0.2%
residual activity [12]: 74%
residual activity [13]: 2.8%
inhibition [14]: -8.2%

— ChEMBL document CHEMBL5696442, “Discovery of type II inhibitors of TGFβ-activated kinase 1 (TAK1) and mitogen-activated protein kinase kinase kinase kinase 2 (MAP4K2)” (J Med Chem, 2015)
